Among the data in PubChem BioAssay AID1480 (NMMLSC, 2009) are fluorescence values, retold here.

Structures are written as SMILES. The list shows a part of the results. Values without a mark were called inactive.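 The calls were made as follows: active = fluorescence in ABCG2-expressing cells above the plate's control-well mean plus 3 SD (cut at about 15 in these data); inactive = the rest.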

The test is described as follows: compound autofluorescence in ABCG2-expressing IgMXP3 cells, confirmation, artefact control for ABC transporter inhibitor project, cell-based, 488/530 nm, flow cytometry (AID 1480).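 Also: median cell fluorescence with compound minus that of DMSO-treated control cells.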 The settings on record: compound autofluorescence 488/530 nm, at 6.6 µM, hits give high values. The procedure, abridged:
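Test system: drug-resistant ABCG2-expressing IgMXP3 cells, unlabeled with substrate / Medium: assay buffer supplied with a JC-1 mitochondrial potential kit / Probe or stimulus: none, JC-1 pump substrate omitted from wells / Compound dosing: single dose, test compound at 6.6 µM final / Schedule: 10 min compound exposure at 25 °C / Signal: high-throughput flow cytometry, green FL1 channel fluorescence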
Background: Flow cytometry measures light scatter and fluorescence of single cells or particles in a stream.

Regarding `COC(=O)COc1cc(C)cc2oc(=O)c3c(c12)CCCC3`, the fluorescence was 1.36.
